Test results as given in ChEMBL document CHEMBL4011605, “N-Piperonyl substitution on aminoquinoline-pyrimidine hybrids: Effect on the antiplasmodial potency” (Eur J Med Chem, 2017).
Calls of active or inactive are those of the source. No cut-off for these calls is given here.

Tests used:
Plasmodium falciparum [1] = test: Antiplasmodial activity against chloroquine-sensitive Plasmodium falciparum D6 infected in red blood cells after 72 hrs by Malstat reagent based LDH assay; type: functional, cell-based; conditions: D6, 72 h
Vero [2] = test: Cytotoxicity against African green monkey Vero cells; type: cell-based; conditions: chlorocebus sabaeus
In short: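 VERO (mammalian) cells were exposed to compounds up to a highest tested concentration of 9 µM. Cytotoxicity was expressed as IC50.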

[3] = Selectivity index, ratio of IC50 for African green monkey Vero cells to IC50 for chloroquine-sensitive Plasmodium falciparum D6; type: toxicity; conditions: read-out: Ratio IC50
In short: (§1)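 Selectivity index is the ratio of the VERO cytotoxicity IC50 to the antiplasmodial IC50 for the strain named. VERO cells were tested up to a highest concentration of 9 µM.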

[4] = Selectivity index, ratio of IC50 for African green monkey Vero cells to IC50 for chloroquine-resistant Plasmodium falciparum W2; type: toxicity; conditions: read-out: Ratio IC50; in short: as §1
Plasmodium falciparum [5] = test: Antiplasmodial activity against chloroquine-resistant Plasmodium falciparum W2 infected in red blood cells after 72 hrs by Malstat reagent based LDH assay; type: functional, cell-based; conditions: W2, 72 h
Vero [6] = test: Cytotoxicity against African green monkey Vero cells up to 9 uM; type: cell-based; conditions: chlorocebus sabaeus
Plasmodium falciparum [7] = test: Potency index, ratio of chloroquine IC50 to compound IC50 for chloroquine-resistant Plasmodium falciparum W2; type: functional
mu-oxodimeric heme [8] = test: Binding affinity to mu-oxodimeric heme (unknown origin) in aqueous NaOH solution assessed as 1:1 stoichiometry for heme-compound complex at 10 uM at pH 5.8 by Job's plot method
Heme [9] = test: Binding affinity to monomeric heme (unknown origin) assessed as decrease in intensity of soret band at 0.5 to 70 uM at pH 5.4 and 7.4 by titration based UV-vis spectrophotometric analysis
In short: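 Hemin stock (1.0 mM in DMSO, kept at 4 °C in the dark) is diluted daily to 10 µM monomeric heme in 0.02 M HEPES pH 7.4 or 0.02 M MES pH 5.4. Drug comes from a 1.0 mM DMSO stock and is titrated at 0.5–70 µM. After each addition the sample is mixed and the Soret band at 402 nm is read.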

mu-oxodimeric heme [10] = test: Binding affinity to mu-oxodimeric heme (unknown origin) in aqueous NaOH solution at 0.5 to 70 uM at pH 5.8 by titration-based UV-vis spectrophotometric analysis
In short: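 µ-Oxodimeric heme: hemin chloride is dissolved to 1.0 mM in 0.1 M aqueous NaOH with 30 min sonication, then diluted to 10 µM in 20 mM phosphate pH 5.8. Aliquots of a 1.0 mM drug stock are added stepwise (0.5–70 µM), and absorbance at 362 nm is recorded.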

Heme [11] = test: Binding affinity to monomeric heme (unknown origin) assessed as mole fraction of compound required to show 1:1 stoichiometry for heme-compound complex at pH 5.4 to 7.4 by Job's plot method
In short: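 Binding stoichiometry with monomeric heme is found by Job's continuous variation. Total drug plus heme is held at 10 µM, at pH 7.4 (HEPES) and at pH 5.4 (MES), with heme from a DMSO hemin stock. Absorbance is plotted against drug mole fraction.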

SMILES: Cc1cc(N2CCOCC2)nc(N(CCCNc2ccnc3cc(Cl)ccc23)Cc2ccc3c(c2)OCO3)n1
- IC50 (Plasmodium falciparum [1]): 130 nM
- IC50 (Vero [2]): 8680 nM
- selectivity ratio [3]: 67
- selectivity ratio [4]: 9.4
- IC50 (Plasmodium falciparum [5]): 930 nM

SMILES: Cc1cc(N(CCCNc2ccnc3cc(Cl)ccc23)Cc2ccc3c(c2)OCO3)nc(N2CCCCC2)n1
- Activity (Vero [6]): Non-Toxic
- IC50 (Plasmodium falciparum [1]): 150 nM
- selectivity ratio [3]: > 59.8
- selectivity ratio [4]: > 8.8
- IC50 (Plasmodium falciparum [5]): 990 nM

SMILES: Cc1cc(N(CCNc2ccnc3cc(Cl)ccc23)Cc2ccc3c(c2)OCO3)nc(N2CCOCC2)n1
- Activity (Vero [6]): Non-Toxic
- Ratio IC50 (Plasmodium falciparum [7]): 2 - 5
- IC50 (Plasmodium falciparum [1]): 50 nM
- selectivity ratio [3]: > 243
- selectivity ratio [4]: > 66.8
- IC50 (Plasmodium falciparum [5]): 220 nM

SMILES: Cc1cc(N(CCNc2ccnc3cc(Cl)ccc23)Cc2ccc3c(c2)OCO3)nc(N2CCCC2)n1
- Activity (Vero [6]): Non-Toxic
- IC50 (Plasmodium falciparum [1]): 40 nM
- selectivity ratio [3]: > 243
- selectivity ratio [4]: > 243
- IC50 (Plasmodium falciparum [5]): 100 nM

SMILES: Cc1cc(N(CCCNc2ccnc3cc(Cl)ccc23)Cc2ccc3c(c2)OCO3)nc(N2CCCC2)n1
- Activity (Vero [6]): Non-Toxic
- Ratio IC50 (Plasmodium falciparum [7]): 2 - 5
- IC50 (Plasmodium falciparum [1]): 50 nM
- selectivity ratio [3]: > 192
- selectivity ratio [4]: > 96.9
- IC50 (Plasmodium falciparum [5]): 90 nM

SMILES: Cc1cc(N2CCCC2)nc(N(CCNc2ccnc3cc(Cl)ccc23)Cc2ccc3c(c2)OCO3)n1
- Activity (Vero [6]): Non-Toxic
- IC50 (Plasmodium falciparum [1]): 150 nM
- selectivity ratio [3]: > 59.2
- selectivity ratio [4]: > 9.8
- IC50 (Plasmodium falciparum [5]): 930 nM

SMILES: Cc1cc(N2CCCC2)nc(N(CCCNc2ccnc3cc(Cl)ccc23)Cc2ccc3c(c2)OCO3)n1
- Activity (Vero [6]): Non-Toxic
- IC50 (Plasmodium falciparum [1]): 120 nM
- selectivity ratio [3]: > 76.7
- selectivity ratio [4]: > 15.1
- IC50 (Plasmodium falciparum [5]): 590 nM

SMILES: CCN1CCN(c2cc(C)nc(N(CCCNc3ccnc4cc(Cl)ccc34)Cc3ccc4c(c3)OCO4)n2)CC1
- Activity (Vero [6]): Non-Toxic
- Ratio IC50 (Plasmodium falciparum [7]): 2 - 5
- IC50 (Plasmodium falciparum [1]): 120 nM
- selectivity ratio [3]: > 71.1
- selectivity ratio [4]: > 37.9
- IC50 (Plasmodium falciparum [5]): 220 nM

SMILES: Clc1ccc2c(NCCCNCc3ccc4c(c3)OCO4)ccnc2c1
- Activity (Vero [6]): Non-Toxic
- Ratio IC50 (Plasmodium falciparum [7]): 2 - 5
- IC50 (Plasmodium falciparum [1]): 40 nM
- selectivity ratio [3]: > 243
- selectivity ratio [4]: > 84.5
- IC50 (Plasmodium falciparum [5]): 100 nM

SMILES: CCN(CC)CCCC(C)Nc1ccnc2cc(Cl)ccc12 (stereo not drawn) [CHLOROQUINE]
- Activity (Vero [6]): Non-Toxic

SMILES: Cc1cc(N2CCCCC2)nc(N(CCNc2ccnc3cc(Cl)ccc23)Cc2ccc3c(c2)OCO3)n1
- Activity (Vero [6]): Non-Toxic
- IC50 (Plasmodium falciparum [1]): 170 nM
- selectivity ratio [3]: > 53.6
- selectivity ratio [4]: > 15.9
- IC50 (Plasmodium falciparum [5]): < 430 nM

SMILES: Cc1cc(N(CCCNc2ccnc3cc(Cl)ccc23)Cc2ccc3c(c2)OCO3)nc(Cl)n1
- Activity (Vero [6]): Non-Toxic
- IC50 (Plasmodium falciparum [1]): 460 nM
- selectivity ratio [3]: > 20.9
- selectivity ratio [4]: > 8.4
- IC50 (Plasmodium falciparum [5]): 1140 nM

SMILES: Cc1cc(N2CCCCC2)nc(N(CCCNc2ccnc3cc(Cl)ccc23)Cc2ccc3c(c2)OCO3)n1
- Activity (Vero [6]): Non-Toxic
- IC50 (Plasmodium falciparum [1]): 150 nM
- selectivity ratio [3]: > 57.2
- selectivity ratio [4]: > 24.2
- IC50 (Plasmodium falciparum [5]): 360 nM

SMILES: Cc1cc(Cl)nc(N(CCCNc2ccnc3cc(Cl)ccc23)Cc2ccc3c(c2)OCO3)n1
- Activity (Vero [6]): Non-Toxic
- IC50 (Plasmodium falciparum [1]): 1110 nM
- selectivity ratio [3]: > 8.6
- selectivity ratio [4]: > 1.9
- IC50 (Plasmodium falciparum [5]): 5160 nM

SMILES: Cc1cc(Cl)nc(N(CCNc2ccnc3cc(Cl)ccc23)Cc2ccc3c(c2)OCO3)n1
- Activity (Vero [6]): Non-Toxic
- IC50 (Plasmodium falciparum [1]): 480 nM
- selectivity ratio [3]: > 20.5
- selectivity ratio [4]: > 9.8
- IC50 (Plasmodium falciparum [5]): 1010 nM

SMILES: Cc1cc(N2CCOCC2)nc(N(CCNc2ccnc3cc(Cl)ccc23)Cc2ccc3c(c2)OCO3)n1
- IC50 (Plasmodium falciparum [1]): 130 nM
- IC50 (Vero [2]): 6860 nM
- selectivity ratio [3]: 51.4
- selectivity ratio [4]: 8.5
- IC50 (Plasmodium falciparum [5]): 810 nM

SMILES: Cc1cc(N(CCNc2ccnc3cc(Cl)ccc23)Cc2ccc3c(c2)OCO3)nc(N2CCCCC2)n1
- Activity (Vero [6]): Non-Toxic
- IC50 (Plasmodium falciparum [1]): 50 nM
- selectivity ratio [3]: > 174
- selectivity ratio [4]: > 30.5
- IC50 (Plasmodium falciparum [5]): 290 nM

SMILES: Cc1cc(N(CCCNc2ccnc3cc(Cl)ccc23)Cc2ccc3c(c2)OCO3)nc(N2CCOCC2)n1
- Activity (Vero [6]): Non-Toxic
- IC50 (Plasmodium falciparum [1]): 150 nM
- selectivity ratio [3]: > 60
- selectivity ratio [4]: > 9.5
- IC50 (Plasmodium falciparum [5]): 910 nM

SMILES: CCN1CCN(c2nc(C)cc(N(CCNc3ccnc4cc(Cl)ccc34)Cc3ccc4c(c3)OCO4)n2)CC1
- Activity (mu-oxodimeric heme [8]): Active
- Activity (Heme [9]): Active
- Activity (Vero [6]): Non-Toxic
- Ratio IC50 (Plasmodium falciparum [7]): 8
- IC50 (Plasmodium falciparum [1]): 20 nM
- selectivity ratio [3]: > 243
- selectivity ratio [4]: > 60.4
- IC50 (Plasmodium falciparum [5]): 50 nM
- Activity (mu-oxodimeric heme [10]): Active
- Activity (Heme [11]): 0.5 molar ratio

SMILES: CCN1CCN(c2cc(C)nc(N(CCNc3ccnc4cc(Cl)ccc34)Cc3ccc4c(c3)OCO4)n2)CC1
- Activity (Vero [6]): Non-Toxic
- Ratio IC50 (Plasmodium falciparum [7]): 2 - 5
- IC50 (Plasmodium falciparum [1]): 30 nM
- selectivity ratio [3]: > 239
- selectivity ratio [4]: > 60.4
- IC50 (Plasmodium falciparum [5]): 140 nM

SMILES: Cc1cc(N(CCNc2ccnc3cc(Cl)ccc23)Cc2ccc3c(c2)OCO3)nc(Cl)n1
- Activity (Vero [6]): Non-Toxic
- IC50 (Plasmodium falciparum [1]): 590 nM
- selectivity ratio [3]: > 16.8
- selectivity ratio [4]: > 12.3
- IC50 (Plasmodium falciparum [5]): 780 nM

SMILES: CCN1CCN(c2nc(C)cc(N(CCCNc3ccnc4cc(Cl)ccc34)Cc3ccc4c(c3)OCO4)n2)CC1
- Activity (Vero [6]): Non-Toxic
- Ratio IC50 (Plasmodium falciparum [7]): 2 - 5
- IC50 (Plasmodium falciparum [1]): 40 nM
- selectivity ratio [3]: > 194
- selectivity ratio [4]: > 47.6
- IC50 (Plasmodium falciparum [5]): 170 nM

SMILES: Clc1ccc2c(NCCNCc3ccc4c(c3)OCO4)ccnc2c1
- Activity (Vero [6]): Non-Toxic
- Ratio IC50 (Plasmodium falciparum [7]): 8
- IC50 (Plasmodium falciparum [1]): 30 nM
- selectivity ratio [3]: > 243
- selectivity ratio [4]: > 54.3
- IC50 (Plasmodium falciparum [5]): 50 nM
